For eight molecules, Activity and IC50 results are on record in ChEMBL document CHEMBL1142416, “Pharmacological exploitation of the peroxisome proliferator-activated receptor gamma agonist ciglitazone to develop a novel class of androgen receptor-ablative agents” (J Med Chem, 2008).

The subject of assay [1] is LNCaP. The experiment in a line: Suppression of androgen receptor protein expression in human LNCaP cells at 60 uM by Western blotting. Format: functional, cell-based. The gist of the method: (§1)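 LNCaP cells (1×10⁶/T25 flask) were exposed in 10% FBS-supplemented medium; dose series ran 72 h. Protein extracts were resolved on 10% SDS-PAGE and transferred to nitrocellulose, then blocked in 5% milk/TBST. Blots were probed overnight at 4°C with mouse anti-AR or anti-β-actin (1:1000), then HRP goat anti-mouse (1:2500, 1 h), and detected by enhanced chemiluminescence.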
A general note: In western blotting, separated proteins are transferred to a membrane and probed.

The test system of assay [2] is LNCaP. The assay is described as follows: Suppression of androgen receptor mRNA expression in human LNCaP cells at 60 uM by RT-PCR. Format: functional, cell-based. The essentials:
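LNCaP cells (1×10⁶/T25 flask) were treated in 10% FBS-supplemented medium for various times. Total RNA was isolated and 6 μg reverse-transcribed. AR and β-actin (reference) were amplified by PCR with gene-specific primers, and products were resolved on 1.5% agarose gels.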

For assay [3], the system named is LNCaP. The experiment in a line: Cell cycle arrest in human LNCaP cells assessed as accumulation at S phase at 2.5 uM after 72 hrs. The class given is functional. The essentials:
(§2)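 LNCaP cells were plated at 2.5 × 10⁶ cells/well and treated at the stated concentrations for 72 h. They were washed in PBS, trypsinized and fixed in ice-cold 80% ethanol overnight at 4°C. Staining used propidium iodide (50 μg/ml) with RNase A (100 units/ml) in PBS. Phase distribution was measured by flow cytometry; values are the mean of two independent determinations.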

The test system of assay [4] is LNCaP. The experiment in a line: Cell cycle arrest in human LNCaP cells assessed as accumulation at G1 phase at 10 uM after 72 hrs. Format: functional. The gist of the method: as §2
Assay [5] concerns LNCaP. The assay is described as follows: Cell cycle arrest in human LNCaP cells assessed as accumulation at G1 phase at 1 uM after 72 hrs. Format: functional. The essentials:
as §2

Assay [6] concerns LNCaP. The experiment in a line: Decrease in androgen receptor protein expression in human LNCaP cells at 5 uM after 48 hrs by immunocytochemical method. Format: functional, cell-based. The gist of the method:
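LNCaP cells were seeded on coverslips (2.5 × 10⁵/well) for 24 h, then exposed to 5 μM for 48 h. They were fixed and permeabilized with 0.1% Triton X-100 in PBS for 1 h. Mouse anti-AR (1:100) was applied for 12 h at room temperature, then Alexa Fluor 488 goat anti-mouse IgG (1:100) for 2 h. Nuclei were counterstained with DAPI and slides imaged by microscopy.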

Assay [7] concerns LNCaP. The experiment in a line: Induction of apoptosis in human LNCaP cells assessed as PARP cleavage after 72 hrs. Format: functional, cell-based. The gist of the method: (§3)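 LNCaP cells were treated over a dose range for 72 h. Lysates were prepared with protease/phosphatase inhibitors and run on 10% SDS-PAGE, then transferred to nitrocellulose. PARP cleavage and caspase-3 and caspase-7 processing were detected by immunoblot with chemiluminescence.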

Assay [8] relates to LNCaP. The experiment in a line: Cell cycle arrest in human LNCaP cells assessed as accumulation at S phase at 10 uM after 72 hrs. The class given is functional. The gist of the method:
as §2

Assay [9] relates to LNCaP. The assay is described as follows: Inhibition of androgen receptor mRNA expression in human LNCap cells after 72 hrs. The class given is functional, cell-based. Conditions: in the assay text read “protein expression” for “mRNA expression”.
In assay [10] the test system is PC-3. The assay is described as follows: Antitumor activity against androgen non-responsive human PC3 cells by MTT assay at 48 hrs. Format: functional, cell-based. As to conditions: PC-3, 48 h. The gist of the method: (§4)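 LNCaP or PC-3 cells were seeded at 6000/well in 10% FBS RPMI 1640 for 24 h. They were then treated at various concentrations in 5% FBS RPMI 1640 for 48 or 72 h, with DMSO-matched controls. MTT (0.5 mg/ml) was added for 2 h at 37°C and the dye solubilized in DMSO. A570 was read in six replicates, and IC50 was taken from dose-response.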

Assay [11] has as its system LNCaP. The assay is described as follows: Cell cycle arrest in human LNCaP cells assessed as accumulation at G2/M phase at 7.5 uM after 72 hrs. Format: functional. The gist of the method:
as §2

Assay [12] deals with LNCaP. The experiment in a line: Cell cycle arrest in human LNCaP cells assessed as accumulation at subG1 phase at 10 uM after 72 hrs. The class given is functional. The gist of the method:
as §2

Assay [13] deals with LNCaP. The assay is described as follows: Antitumor activity against androgen responsive human LNCaP cells by MTT assay at 48 hrs. Format: functional, cell-based. The essentials:
as §4
(In general: Tetrazolium dyes change colour on reduction, which living cells bring about.)

For assay [14], the system named is LNCaP. The assay is described as follows: Cell cycle arrest in human LNCaP cells assessed as accumulation at S phase at 1 uM after 72 hrs. Format: functional. The essentials: as §2
Assay [15] has as its system LNCaP. The assay is described as follows: Induction of apoptosis in human LNCaP cells assessed as caspase 3 activation after 72 hrs. The class given is functional, cell-based. The gist of the method:
as §3

The test system of assay [16] is LNCaP. The experiment in a line: Inhibition of androgen receptor protein expression in human LNCaP cells after 72 hrs by Western blotting. The class given is functional, cell-based. The gist of the method:
as §1

Assay [17] concerns LNCaP. The experiment in a line: Cell cycle arrest in human LNCaP cells assessed as accumulation at G2/M phase at 1 uM after 72 hrs. Format: functional. The essentials:
as §2

The test system of assay [18] is LNCaP. The assay is described as follows: Cell cycle arrest in human LNCaP cells assessed as accumulation at subG1 phase at 1 uM after 72 hrs. Format: functional. The essentials:
as §2

Assay [19] concerns LNCaP. The experiment in a line: Cell cycle arrest in human LNCaP cells assessed as accumulation at G1 phase at 5 uM after 72 hrs. Format: functional. The essentials: as §2
The subject of assay [20] is LNCaP. The experiment in a line: Cell cycle arrest in human LNCaP cells assessed as accumulation at G1 phase at 7.5 uM after 72 hrs. Format: functional. The essentials: as §2
The subject of assay [21] is LNCaP. The assay is described as follows: Cell cycle arrest in human LNCaP cells assessed as accumulation at S phase at 7.5 uM after 72 hrs. Format: functional. The gist of the method:
as §2

Assay [22] relates to LNCaP. The assay is described as follows: Cell cycle arrest in human LNCaP cells assessed as accumulation at G2/M phase at 10 uM after 72 hrs. Format: functional. The gist of the method: as §2
For assay [23], the system named is LNCaP. The assay is described as follows: Cell cycle arrest in human LNCaP cells assessed as accumulation at G2/M phase at 2.5 uM after 72 hrs. Format: functional. The essentials:
as §2

For assay [24], the system named is LNCaP. The assay is described as follows: Cell cycle arrest in human LNCaP cells assessed as accumulation at subG1 phase at 7.5 uM after 72 hrs. The class given is functional. The essentials:
as §2

For assay [25], the system named is LNCaP. The assay is described as follows: Cell cycle arrest in human LNCaP cells assessed as accumulation at subG1 phase at 2.5 uM after 72 hrs. The class given is functional. The essentials: as §2
Assay [26] deals with LNCaP. The assay is described as follows: Cell cycle arrest in human LNCaP cells assessed as accumulation at S phase at 5 uM after 72 hrs. The class given is functional. The gist of the method:
as §2

The test system of assay [27] is PC-3. The assay is described as follows: Antitumor activity against androgen non-responsive human PC3 cells by MTT assay at 72 hrs. The class given is functional, cell-based. Conditions: PC-3, 72 h. The gist of the method:
as §4

Assay [28] concerns LNCaP. The assay is described as follows: Antitumor activity against androgen responsive human LNCaP cells by MTT assay at 72 hrs. The class given is functional, cell-based. The gist of the method:
as §4

In assay [29] the test system is LNCaP. The assay is described as follows: Induction of apoptosis in human LNCaP cells assessed as caspase 7 activation after 72 hrs. The class given is functional, cell-based. The gist of the method:
as §3

The subject of assay [30] is LNCaP. The assay is described as follows: Cell cycle arrest in human LNCaP cells assessed as accumulation at G1 phase at 2.5 uM after 72 hrs. Format: functional. The gist of the method: as §2
Assay [31] deals with LNCaP. The assay is described as follows: Cell cycle arrest in human LNCaP cells assessed as accumulation at subG1 phase at 5 uM after 72 hrs. Format: functional. The gist of the method:
as §2

Assay [32] concerns LNCaP. The assay is described as follows: Cell cycle arrest in human LNCaP cells assessed as accumulation at G2/M phase at 5 uM after 72 hrs. Format: functional. The essentials: as §2
For assay [33], the system named is LNCaP. The assay is described as follows: Suppression of androgen receptor protein expression in human LNCaP cells at 30 uM by Western blotting. The class given is functional, cell-based. The gist of the method: as §1

Molecules are shown by their SMILES. Active and inactive are the calls of the source. The rule behind the calls is not given here.

Take `CC1(COc2ccc(CC3SC(=O)NC3=O)cc2)CCCCC1` (configuration not stated): the outcome with LNCaP [1] and in the assay on LNCaP [2] was Active.

In the case of `CC1(CN2C(=O)S/C(=C\c3ccc(O)c(C(F)(F)F)c3)C2=O)CCCCC1`, the Activity with LNCaP [3] was 19%; with LNCaP [4], 51%; with LNCaP [5], 66%; in the assay on LNCaP [7], “Dose-dependent effect”; with LNCaP [8], 21%; with LNCaP [11], 2%. Also, the Activity in the assay with LNCaP [12] is 28%; with LNCaP [14], 19%; in the assay on LNCaP [15], “Dose-dependent effect”; with LNCaP [17] it was 14%; with LNCaP [18], 1%; in the assay on LNCaP [19] it was 69%. Further, the Activity came out at 63% in the assay on LNCaP [20]; 15% with LNCaP [21]; 0% with LNCaP [22]; 14% with LNCaP [23]; 20% in the assay on LNCaP [24]; 2% with LNCaP [25]. In addition, the Activity is 18% in the assay with LNCaP [26]; “Dose-dependent effect” with LNCaP [29]; 65% with LNCaP [30]; 10% in the assay with LNCaP [31]; 3% in the assay with LNCaP [32]. Moreover, the outcome in the assay with LNCaP [6] and with LNCaP [9] was Active. In addition, the concentration for half-maximal inhibition (IC50) with PC-3 [10] was 15 µM; in the assay with LNCaP [13], 8 µM; with LNCaP [16], 2 µM; with PC-3 [27], 12 µM; in the assay on LNCaP [28], 3 µM.

Regarding `CCOc1cc(/C=C2\SC(=O)NC2=O)ccc1OCC1(C)CCCCC1`, the Activity entry with LNCaP [16] is “Dose-dependent effect”.

Regarding `CC1(CN2C(=O)S/C(=C\c3ccc(O)cc3)C2=O)CCCCC1`, the Activity entry in the assay on LNCaP [16] is “Dose-dependent effect”.

Consider `CC1(CN2C(=O)SC(Cc3ccc(O)c(C(F)(F)F)c3)C2=O)CCCCC1` (configuration not stated), for which the Activity result in the assay with LNCaP [16] was “Dose-dependent effect”.

Turning to `CC1(COc2cccc(/C=C3\SC(=O)NC3=O)c2)CCCCC1`, the Activity result in the assay on LNCaP [16] was “Dose-dependent effect”.

Turning to `CC1(COc2ccc(/C=C3\SC(O)=NC3=O)cc2)CCCCC1`, the outcome with LNCaP [33] was Active.

As for `CC1(CN2C(=O)S/C(=C\c3cc(Br)c(O)c(Br)c3)C2=O)CCCCC1`, the Activity result with LNCaP [7], in the assay with LNCaP [15] and with LNCaP [29] was “Dose-dependent effect” in each case. The result in the assay on LNCaP [9] was Active. In the assay on LNCaP [16], half-maximal inhibition (IC50) required 4 µM.

As a reminder, the IC50 is the concentration that gives 50% inhibition. Read a low IC50 as greater potency.
